# Source: ChEMBL document CHEMBL4038284, “Synthesis of novel quinoline-based 4,5-dihydro-1H-pyrazoles as potential anticancer, antifungal, antibacterial and antiprotozoal agents” (Eur J Med Chem, 2017)
# Legend:
# Format in all cases: functional
# CCRF-CEM = assay: Growth inhibition of human CCRF-CEM cells incubated for 48 hrs by sulforhodamine B assay
# Summary of the method: (§1)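 NCI 60-line screen. Cells in RPMI-1640 with 5% FBS and 2 mM L-glutamine, preincubated 24 h, then time-zero plates TCA-fixed. Compounds from DMSO stocks given at five final concentrations (100, 10, 1.0, 0.1, 0.01 µM) for 48 h at 37 °C, 5% CO2. Cells fixed with 10% TCA, SRB-stained, read at 515 nm. GI50 is the concentration giving 50% lower net protein increase versus control.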
# HL-60(TB) = assay: Growth inhibition of human HL-60(TB) cells incubated for 48 hrs by sulforhodamine B assay; settings: HL-60, 48 h; summary of the method: as §1
# RPMI-8226 = assay: Growth inhibition of human RPMI8226 cells incubated for 48 hrs by sulforhodamine B assay; settings: RPMI-8226, 48 h; summary of the method: as §1
# SR = assay: Growth inhibition of human SR cells incubated for 48 hrs by sulforhodamine B assay; summary of the method: as §1
# A549 = assay: Growth inhibition of human A549/ATCC cells incubated for 48 hrs by sulforhodamine B assay; settings: A549, 48 h; summary of the method: as §1
# NCI-H23 = assay: Growth inhibition of human NCI-H23 cells incubated for 48 hrs by sulforhodamine B assay; settings: NCI-H23, 48 h
# Summary of the method: (§2)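 Five-dose NCI SRB assay at 100, 10, 1.0, 0.1 and 0.01 μM for 48 h at 37 °C, 5% CO2. Medium was RPMI-1640 with 5% FBS and 2 mM glutamine. Time-zero plates were TCA-fixed at compound addition, A515 read after SRB staining. GI50 was solved from [(Ti−Tz)/(C−Tz)]×100 = 50. Values beyond the tested range are given as > or <.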
# NCI-H460 = assay: Growth inhibition of human NCI-H460 cells incubated for 48 hrs by sulforhodamine B assay; settings: NCI-H460, 48 h; summary of the method: as §2
# COLO 205 = assay: Growth inhibition of human COLO205 cells incubated for 48 hrs by sulforhodamine B assay; settings: COLO 205, 48 h
# Summary of the method: (§3)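 NCI five-dose SRB assay (100, 10, 1.0, 0.1, 0.01 µM) with 48 h exposure in RPMI-1640 with 5% FBS and 2 mM L-glutamine. Cells fixed with TCA and stained with SRB, read at 515 nm. GI50 is the concentration where [(Ti−Tz)/(C−Tz)]×100 = 50.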
# HCT-116 = assay: Growth inhibition of human HCT116 cells incubated for 48 hrs by sulforhodamine B assay; settings: HCT-116, 48 h; summary of the method: as §3
# HCT-15 = assay: Growth inhibition of human HCT15 cells incubated for 48 hrs by sulforhodamine B assay; settings: HCT-15, 48 h; summary of the method: as §1
# HT-29 = assay: Growth inhibition of human HT-29 cells incubated for 48 hrs by sulforhodamine B assay; settings: HT-29, 48 h; summary of the method: as §2
# KM12 = assay: Growth inhibition of human KM12 cells incubated for 48 hrs by sulforhodamine B assay; settings: KM12, 48 h; summary of the method: as §2
# SW-620 = assay: Growth inhibition of human SW620 cells incubated for 48 hrs by sulforhodamine B assay; settings: SW-620, 48 h
# Summary of the method: (§4)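 NCI-60 panel cells grown in RPMI-1640 with 5% FBS and 2 mM L-glutamine, preincubated 24 h at 37 °C/5% CO2. Time-zero plates were TCA-fixed at compound addition. DMSO stocks were diluted in medium and tested at five final concentrations (100, 10, 1.0, 0.1, 0.01 µM) for 48 h. Cells were TCA-fixed, stained with SRB and read at 515 nm. GI50 = 50% lower net protein increase versus control.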
# SF-268 = assay: Growth inhibition of human SF268 cells incubated for 48 hrs by sulforhodamine B assay; settings: SF-268, 48 h; summary of the method: as §2
# SNB-19 = assay: Growth inhibition of human SNB19 cells incubated for 48 hrs by sulforhodamine B assay; settings: SNB-19, 48 h; summary of the method: as §4
# SNB-75 = assay: Growth inhibition of human SNB75 cells incubated for 48 hrs by sulforhodamine B assay; settings: SNB-75, 48 h; summary of the method: as §1
# U-251 = assay: Growth inhibition of human U251 cells incubated for 48 hrs by sulforhodamine B assay; settings: U-251, 48 h; summary of the method: as §4
# MDA-MB-435 = assay: Growth inhibition of human MDA-MB-435 cells incubated for 48 hrs by sulforhodamine B assay; settings: MDA-MB-435, 48 h; summary of the method: as §2
# UACC-62 = assay: Growth inhibition of human UACC62 cells incubated for 48 hrs by sulforhodamine B assay; settings: UACC-62, 48 h; summary of the method: as §1
# OVCAR-3 = assay: Growth inhibition of human OVCAR3 cells incubated for 48 hrs by sulforhodamine B assay; settings: OVCAR-3, 48 h; summary of the method: as §2
# OVCAR-4 = assay: Growth inhibition of human OVCAR4 cells incubated for 48 hrs by sulforhodamine B assay; settings: OVCAR-4, 48 h; summary of the method: as §2
# OVCAR-8 = assay: Growth inhibition of human OVCAR8 cells incubated for 48 hrs by sulforhodamine B assay; settings: OVCAR-8, 48 h; summary of the method: as §2
# NCI/ADR-RES = assay: Growth inhibition of human NCI/ADR-RES cells incubated for 48 hrs by sulforhodamine B assay; summary of the method: as §1
# SK-OV-3 = assay: Growth inhibition of human SKOV3 cells incubated for 48 hrs by sulforhodamine B assay; settings: SK-OV-3, 48 h; summary of the method: as §1
# A498 = assay: Growth inhibition of human A498 cells incubated for 48 hrs by sulforhodamine B assay; settings: A498, 48 h; summary of the method: as §1
# RXF 393 = assay: Growth inhibition of human RXF393 cells incubated for 48 hrs by sulforhodamine B assay; settings: RXF 393, 48 h; summary of the method: as §2
# SN12C = assay: Growth inhibition of human SN12C cells incubated for 48 hrs by sulforhodamine B assay; summary of the method: as §4
# PC-3 = assay: Growth inhibition of human PC3 cells incubated for 48 hrs by sulforhodamine B assay; settings: PC-3, 48 h; summary of the method: as §2
# MCF7 = assay: Growth inhibition of human MCF7 cells incubated for 48 hrs by sulforhodamine B assay; settings: MCF7, 48 h; summary of the method: as §1
# T47D = assay: Growth inhibition of human T47D cells incubated for 48 hrs by sulforhodamine B assay; summary of the method: as §4
# MDA-MB-468 = assay: Growth inhibition of human MDA-MB-468 cells incubated for 48 hrs by sulforhodamine B assay; settings: MDA-MB-468, 48 h; summary of the method: as §2
# [1] = read-out: LC50 (the source's name)
smiles,measurement,setting,value
O=CN1N=C(c2ccc(Cl)cc2)CC1c1cccc(Nc2ccnc3cc(Cl)ccc23)c1 (configuration not stated),GI50,CCRF-CEM,1.42 µM
same,CC50,CCRF-CEM; [1],> 100 µM
same,GI50,HL-60(TB),1.27 µM
same,CC50,HL-60(TB); [1],> 100 µM
same,GI50,RPMI-8226,0.61 µM
same,CC50,RPMI-8226; [1],> 100 µM
same,GI50,SR,0.4 µM
same,CC50,SR; [1],> 100 µM
same,GI50,A549,2.03 µM
same,LC50 (concentration giving 50% net cell kill),A549,> 100 µM
same,GI50,NCI-H23,1.07 µM
same,CC50,NCI-H23; [1],> 100 µM
same,GI50,NCI-H460,1.86 µM
same,CC50,NCI-H460; [1],> 100 µM
same,GI50,COLO 205,1.43 µM
same,CC50,COLO 205; [1],21.4 µM
same,GI50,HCT-116,1.2 µM
same,LC50 (concentration killing 50% of cells),HCT-116,17.2 µM
same,GI50,HCT-15,1.36 µM
same,CC50,HCT-15; [1],> 100 µM
same,GI50,HT-29,1.28 µM
same,LC50,HT-29,56.4 µM
same,GI50,KM12,1.22 µM
same,CC50,KM12; [1],> 100 µM
same,GI50,SW-620,1.61 µM
same,CC50,SW-620; [1],> 100 µM
same,GI50,SF-268,2.73 µM
same,CC50,SF-268; [1],> 100 µM
same,GI50,SNB-19,4.19 µM
same,CC50,SNB-19; [1],> 100 µM
same,GI50,SNB-75,1.7 µM
same,CC50,SNB-75; [1],> 100 µM
same,GI50,U-251,2.47 µM
same,CC50,U-251; [1],53.9 µM
same,GI50,MDA-MB-435,0.38 µM
same,CC50,MDA-MB-435; [1],> 100 µM
same,GI50,UACC-62,1.14 µM
same,CC50,UACC-62; [1],87.8 µM
same,GI50,OVCAR-3,1.1 µM
same,CC50,OVCAR-3; [1],83.3 µM
same,GI50,OVCAR-4,0.64 µM
same,CC50,OVCAR-4; [1],79.8 µM
same,GI50,OVCAR-8,1.92 µM
same,LC50 (concentration causing 50% net cell kill),OVCAR-8,> 100 µM
same,GI50,NCI/ADR-RES,0.78 µM
same,CC50,NCI/ADR-RES; [1],> 100 µM
same,GI50,SK-OV-3,2.9 µM
same,CC50,SK-OV-3; [1],> 100 µM
same,GI50,A498,0.98 µM
same,CC50,A498; [1],> 100 µM
same,GI50,RXF 393,1.4 µM
same,CC50,RXF 393; [1],> 100 µM
same,GI50,SN12C,3.99 µM
same,CC50,SN12C; [1],> 100 µM
same,GI50,PC-3,1.69 µM
same,CC50,PC-3; [1],> 100 µM
same,GI50,MCF7,0.87 µM
same,CC50,MCF7; [1],> 100 µM
same,GI50,T47D,0.82 µM
same,CC50,T47D; [1],> 100 µM
same,GI50,MDA-MB-468,0.28 µM
same,CC50,MDA-MB-468; [1],> 100 µM
